In ChEMBL document CHEMBL1136812, “Structure-activity relationships of dimethindene derivatives as new M2-selective muscarinic receptor antagonists” (J Med Chem, 2003):

Tests used:
Format in all cases: cell-based
[1] = biological target: Histamine H1 receptor (Homo sapiens, UniProt P35367); test: Compound was evaluated for binding affinity towards cloned human histamine H1 receptors stably expressed in CHO-K1 cells using [3H]mepyramine
Outline: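 CHO-K1 membranes with stable human H1 receptor, 18 µg/mL final protein. […] Nonspecific binding with 0.1 mM terfenadine. Filtered and counted. Ki by Cheng-Prusoff. pKi mean ± SD, ≥3 experiments in duplicate.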

[2] = biological target: Muscarinic acetylcholine receptor M3 (Homo sapiens, UniProt P20309); test: Binding affinity towards cloned human muscarinic acetylcholine receptor M3 stably expressed in CHO-K1 cells using [3H]N-methylscopolamine
[3] = biological target: T1, Muscarinic acetylcholine receptor M5 (Homo sapiens, UniProt P08912); test: Binding affinity towards cloned human muscarinic acetylcholine receptor M5 stably expressed in CHO-K1 cells using [3H]N-methylscopolamine
T1 sequence (P08912 whole entry): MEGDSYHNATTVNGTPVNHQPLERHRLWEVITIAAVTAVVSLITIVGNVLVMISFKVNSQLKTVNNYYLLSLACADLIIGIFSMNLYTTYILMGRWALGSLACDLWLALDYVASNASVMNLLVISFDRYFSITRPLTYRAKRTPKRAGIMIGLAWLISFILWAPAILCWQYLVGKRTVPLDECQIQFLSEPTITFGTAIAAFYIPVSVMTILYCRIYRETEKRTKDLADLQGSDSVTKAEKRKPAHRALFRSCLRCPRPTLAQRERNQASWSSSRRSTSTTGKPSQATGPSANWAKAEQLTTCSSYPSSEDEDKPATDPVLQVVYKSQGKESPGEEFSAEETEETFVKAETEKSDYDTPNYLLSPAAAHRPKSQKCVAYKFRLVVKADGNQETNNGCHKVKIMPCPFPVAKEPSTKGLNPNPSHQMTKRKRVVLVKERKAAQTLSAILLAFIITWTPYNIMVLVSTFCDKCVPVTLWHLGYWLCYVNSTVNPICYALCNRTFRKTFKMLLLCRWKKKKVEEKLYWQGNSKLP

[4] = biological target: T2, Muscarinic acetylcholine receptor M1 (Homo sapiens, UniProt P11229); test: Binding affinity towards cloned human muscarinic acetylcholine receptor M1 stably expressed in CHO-K1 cells using [3H]N-methylscopolamine
T2 sequence (P11229 whole entry): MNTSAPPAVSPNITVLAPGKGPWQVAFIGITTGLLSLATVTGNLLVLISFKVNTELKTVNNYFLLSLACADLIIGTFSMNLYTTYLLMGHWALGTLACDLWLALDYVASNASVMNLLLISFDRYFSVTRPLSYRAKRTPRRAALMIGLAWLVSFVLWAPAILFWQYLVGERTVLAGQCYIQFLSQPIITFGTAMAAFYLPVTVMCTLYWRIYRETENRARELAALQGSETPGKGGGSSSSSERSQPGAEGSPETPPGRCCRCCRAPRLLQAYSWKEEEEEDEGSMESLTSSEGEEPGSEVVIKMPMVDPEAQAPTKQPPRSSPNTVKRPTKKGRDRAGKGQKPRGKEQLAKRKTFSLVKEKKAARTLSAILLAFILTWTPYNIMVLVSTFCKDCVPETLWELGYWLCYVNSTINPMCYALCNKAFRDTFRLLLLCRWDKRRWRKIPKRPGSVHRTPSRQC

[5] = biological target: T3, Muscarinic acetylcholine receptor M2 (Homo sapiens, UniProt P08172); test: Binding affinity towards cloned human muscarinic acetylcholine receptor M2 stably expressed in CHO-K1 cells using [3H]N-methylscopolamine
T3 sequence (P08172 whole entry): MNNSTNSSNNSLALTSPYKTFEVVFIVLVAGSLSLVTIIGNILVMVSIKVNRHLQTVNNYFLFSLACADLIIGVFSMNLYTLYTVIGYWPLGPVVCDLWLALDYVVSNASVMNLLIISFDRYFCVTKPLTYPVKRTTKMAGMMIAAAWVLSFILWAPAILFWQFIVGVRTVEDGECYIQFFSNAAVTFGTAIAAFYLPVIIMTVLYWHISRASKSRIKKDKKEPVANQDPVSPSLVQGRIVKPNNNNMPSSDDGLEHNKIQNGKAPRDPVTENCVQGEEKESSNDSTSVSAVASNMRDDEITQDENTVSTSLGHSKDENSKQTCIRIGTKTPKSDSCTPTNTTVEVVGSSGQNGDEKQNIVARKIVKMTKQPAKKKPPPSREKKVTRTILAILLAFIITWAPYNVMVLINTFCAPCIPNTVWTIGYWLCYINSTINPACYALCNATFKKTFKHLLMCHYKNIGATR

[6] = biological target: T4, Muscarinic acetylcholine receptor M4 (Homo sapiens, UniProt P08173); test: Binding affinity towards cloned human muscarinic acetylcholine receptor M4 stably expressed in CHO-K1 cells using [3H]N-methylscopolamine
T4 sequence (P08173 whole entry): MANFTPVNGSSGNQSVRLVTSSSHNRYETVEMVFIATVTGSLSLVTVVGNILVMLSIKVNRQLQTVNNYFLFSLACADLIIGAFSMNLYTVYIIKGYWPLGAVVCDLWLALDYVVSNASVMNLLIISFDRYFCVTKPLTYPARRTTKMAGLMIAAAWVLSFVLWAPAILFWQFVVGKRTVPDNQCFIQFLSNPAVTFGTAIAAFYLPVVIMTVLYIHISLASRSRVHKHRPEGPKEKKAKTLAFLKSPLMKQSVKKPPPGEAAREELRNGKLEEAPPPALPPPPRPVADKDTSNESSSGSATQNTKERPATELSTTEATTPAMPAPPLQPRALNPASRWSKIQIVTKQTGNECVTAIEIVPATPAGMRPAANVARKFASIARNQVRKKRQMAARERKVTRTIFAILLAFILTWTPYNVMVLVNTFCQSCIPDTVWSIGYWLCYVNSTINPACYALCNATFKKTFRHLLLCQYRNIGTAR

Sequence of Histamine H1 receptor (P35367 whole entry): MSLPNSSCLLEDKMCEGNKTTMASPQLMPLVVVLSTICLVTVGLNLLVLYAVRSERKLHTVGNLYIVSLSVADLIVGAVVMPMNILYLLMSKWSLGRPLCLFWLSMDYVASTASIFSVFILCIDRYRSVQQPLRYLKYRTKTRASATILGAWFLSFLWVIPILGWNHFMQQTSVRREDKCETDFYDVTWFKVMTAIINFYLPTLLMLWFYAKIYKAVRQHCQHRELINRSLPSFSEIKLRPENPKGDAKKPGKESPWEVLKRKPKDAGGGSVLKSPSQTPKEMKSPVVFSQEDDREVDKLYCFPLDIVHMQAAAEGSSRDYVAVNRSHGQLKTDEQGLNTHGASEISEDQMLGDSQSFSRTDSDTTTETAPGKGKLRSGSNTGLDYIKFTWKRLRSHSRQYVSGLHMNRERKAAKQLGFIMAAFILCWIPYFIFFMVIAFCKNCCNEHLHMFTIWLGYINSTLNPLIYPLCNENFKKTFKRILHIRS
Sequence of Muscarinic acetylcholine receptor M3 (P20309 whole entry): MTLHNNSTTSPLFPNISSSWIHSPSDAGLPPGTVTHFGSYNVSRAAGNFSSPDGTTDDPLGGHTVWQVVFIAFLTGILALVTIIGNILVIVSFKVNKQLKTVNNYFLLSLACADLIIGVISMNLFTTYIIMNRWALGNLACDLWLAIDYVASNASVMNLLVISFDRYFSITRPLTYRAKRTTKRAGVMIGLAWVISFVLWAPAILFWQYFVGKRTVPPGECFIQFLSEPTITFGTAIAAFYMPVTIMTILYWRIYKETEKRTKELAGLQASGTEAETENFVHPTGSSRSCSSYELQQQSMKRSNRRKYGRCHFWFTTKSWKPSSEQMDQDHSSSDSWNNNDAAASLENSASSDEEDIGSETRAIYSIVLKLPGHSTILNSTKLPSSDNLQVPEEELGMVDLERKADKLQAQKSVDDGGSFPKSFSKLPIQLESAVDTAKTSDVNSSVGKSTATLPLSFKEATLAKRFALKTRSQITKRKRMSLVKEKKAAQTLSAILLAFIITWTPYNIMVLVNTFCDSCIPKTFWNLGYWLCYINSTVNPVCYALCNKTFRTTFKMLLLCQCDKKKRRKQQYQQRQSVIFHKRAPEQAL

| Ki [1] [nM] | Ki [2] [nM] | Ki [3] [nM] | Ki [4] [nM] | Ki [5] [nM] | Ki [6] [nM] | SMILES |
| --- | --- | --- | --- | --- | --- | --- |
| 69.2 | 138 | 759 | 191 | 30.2 | 295 | C[C@@H](C1=C(CCN(C)C)Cc2ccccc21)c1ccccn1 |
| 0.813 | 95.5 | 724 | 151 | 33.1 | 331 | CC(C1=C(CCN(C)C)Cc2cc(Cl)ccc21)c1ccccn1 (stereo not drawn) |
|  | 575 | 3240 | 891 | 263 | 1700 | CC(C1=C(CCCN(C)C)Cc2ccccc21)c1ccccn1 (stereo not drawn) |
|  | 1550 | 3630 | 1580 | 234 | 2400 | CN(C)CCC1=C(Cc2ccccn2)c2ccccc2C1 |
|  | 67.6 | 66.1 | 43.7 | 229 | 129 | CN(C)CCC1=C(C(c2ccccc2)c2ccccn2)c2ccccc2C1 (stereo not drawn) |
| 7.24 | 708 | 2000 | 603 | 32.4 | 437 | CC(C1=C(CCN(C)CCF)Cc2ccccc21)c1ccccn1 (stereo not drawn) |
|  | 1050 | 3240 | 871 | 912 | 2000 | CSc1ccc2c(c1)C(C(C)c1ccccn1)=C(CCN(C)C)C2 (stereo not drawn) |
|  | 1820 | 2190 | 871 | 145 | 1000 | CC(C1=C(CCN(C)C(C)C)Cc2ccccc21)c1ccccn1 (stereo not drawn) |
| 28.8 | 31.6 | 87.1 | 34.7 | 12.3 | 97.7 | CC(C1=C(CN(C)C)Cc2ccccc21)c1ccccn1 (stereo not drawn) |
|  | 2240 | 2190 | 741 | 25.1 | 741 | CC(C1=C(CCN(C(C)C)C(C)C)Cc2ccccc21)c1ccccn1 (stereo in doubt; 19) |
| 219 | 20900 | 5130 | 5890 | 575 | 5500 | CC(C1=C(CCN(C(C)C)C(C)C)Cc2ccccc21)c1ccccn1 (stereo in doubt; (+)-19) |
| 2450 | 4070 | 11700 | 1550 | 42.7 | 1780 | CC(C1=C(CCN(C(C)C)C(C)C)Cc2ccccc21)c1ccccn1 (stereo in doubt; (-)-19) |
| 0.437 | 3390 | 2690 | 1860 | 1230 | 3890 | C[C@H](C1=C(CCN(C)C)Cc2ccccc21)c1ccccn1 [(S)-(+)-DIMETHINDENE] |
| 0.692 |  |  |  |  |  | CC(C1=C(CCN(C)C)Cc2ccccc21)c1ccccn1 (stereo not drawn) [DIMETHINDENE] |
